In ChEMBL document CHEMBL4017514, “Discovery of Novel Macrocyclic Hedgehog Pathway Inhibitors Acting by Suppressing the Gli-Mediated Transcription” (J Med Chem, 2017):
Calls of active or inactive are those of the source. No cut-off for these calls is given here.

Key:
[1] = system: KB; test: Cytotoxicity against human KB cells; type: cell-based
[2] = Inhibition of hedgehog signaling pathway in mouse Light2 cells harboring Smo D473H mutant after 36 hrs by Gli luciferase activity; type: cell-based
Method in brief: (§1)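 Light II cells (NIH-3T3 stably carrying Gli-responsive firefly luciferase and Renilla vector) transfected with wild-type, D473H or W535L Smo plasmid. Exposed to compound for 36 h, then dual luciferase assay with firefly/Renilla normalization. IC50 derived and given as mean ± SD.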

[3] = Inhibition of hedgehog signaling pathway in mouse Shh Light2 cells harboring Gli1 plasmid assessed as reduction in Gli1-mediated transcriptional activity by luciferase reporter gene assay; type: cell-based
[4] = Inhibition of hedgehog signaling pathway in mouse Light2 cells in Shh conditioned medium by Gli-luciferase reporter gene assay; type: cell-based; settings: Mus musculus
Method in brief: (§2)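 Light II cells (NIH-3T3 stably transfected with Gli-responsive firefly luciferase and Renilla expression vector) stimulated with ShhN conditioned medium. This medium was collected from ShhN-transfected HEK293 cells kept in 0.1% FBS. Firefly luciferase normalized to Renilla. IC50 given as mean ± SD (nM) from three separate experiments.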

[5] = system: Mus musculus; test: Toxicity in athymic nude mouse implanted with mouse Ptch+/- p53-/- medulloblastoma cells assessed as body weight loss at 25 to 50 mg/kg, ip bid for 15 consecutive days; type: organism-based; settings: in vivo
Method in brief: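 Body weight of nude mice (n = 5) carrying medulloblastoma allografts was followed during 15 days of twice-daily ip dosing in 0.5% methylcellulose/0.2% Tween-80 suspension. Data given as mean ± SD.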

[6] = Inhibition of hedgehog signaling pathway in mouse Light2 cells harboring Smo W535L mutant after 36 hrs by Gli luciferase activity; type: cell-based; method in brief: as §1
[7] = Inhibition of hedgehog signaling pathway in mouse Light2 cells harboring wild type Smo after 36 hrs by Gli luciferase activity; type: cell-based; method in brief: as §1
[8] = Inhibition of hedgehog signaling pathway in mouse Shh Light2 cells assessed as reduction in ShhN-induced GLI-mediated transcriptional activity by luciferase reporter gene assay; type: cell-based; method in brief: as §2
[9] = Antitumor activity against mouse Ptch+/- p53-/- medulloblastoma cells implanted in athymic nude mouse assessed as tumor growth inhibition at 25 mg/kg, ip bid for 15 consecutive days; type: functional; settings: Medulloblastoma cell, read-out: TGI
Method in brief: (§3)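 Spontaneous ptch+/−;p53−/− intracranial medulloblastomas passaged subcutaneously in athymic nude mice, then 1 mm3 fragments implanted in the right flank. Dosing started at 100−150 mm3 tumor volume, n = 5. Drug given ip twice daily for 15 days as a suspension in 0.5% methylcellulose, 0.2% Tween-80. Caliper volume (length × width2/2) taken twice weekly. TGI calculated on the last day from growth versus vehicle.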

[10] = Antitumor activity against mouse Ptch+/- p53-/- medulloblastoma cells implanted in athymic nude mouse assessed as tumor growth inhibition at 50 mg/kg, ip bid for 15 consecutive days; type: functional; settings: Medulloblastoma cell, read-out: TGI; method in brief: as §3
[11] = Inhibition of hedgehog signaling pathway in mouse Shh Light2 cells harboring Gli2 plasmid assessed as reduction in Gli2-mediated transcriptional activity by luciferase reporter gene assay; type: cell-based
[12] = Inhibition of hedgehog signaling pathway in mouse C3H10T1/2 cells assessed as inhibition of hedgehog-induced cell differentiation after 48 hrs by luminescence assay; type: cell-based; settings: C3H 10T1/2, 48 h
[13] = species on record: Mus musculus; test: Inhibition of hedgehog signaling pathway in mouse Ptch+/- p53-/- medulloblastoma cells assessed as reduction in GLI1 mRNA expression at 5 uM by RT-qPCR analysis
Method in brief: (§4)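 ptch+/−;p53−/− medulloblastoma cells kept in Neurobasal A/B-27 medium with EGF and bFGF, then treated. Gli1 and ptch1 mRNA measured by RT-qPCR. Data given as mean ± SD.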

[14] = species on record: Mus musculus; test: Inhibition of hedgehog signaling pathway in mouse Light2 cells in Shh conditioned medium at 1 uM by Gli-luciferase reporter gene assay relative to control; type: cell-based
[15] = species on record: Mus musculus; test: Inhibition of hedgehog signaling pathway in mouse Ptch+/- p53-/- medulloblastoma cells assessed as reduction in ptch1 mRNA expression at 5 uM by RT-qPCR analysis; method in brief: as §4
[16] = species on record: Mus musculus; test: Inhibition of hedgehog signaling pathway in mouse NIH/3T3 cells harboring sufu shRNA assessed as downregulation of Gli1 mRNA expression at 1 uM by RT-qPCR analysis; type: cell-based
Method in brief: (§5)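 Sufu expression in NIH-3T3 cells was reduced by lentivirus carrying Sufu shRNA. Knockdown was checked by immunoblot of Sufu, with GAPDH as loading control, in lysates made in Tris pH 7.4/NaCl/NP-40 buffer with protease and phosphatase inhibitors. Gli1 and ptch1 mRNA were then measured in the knockdown cells by RT-qPCR.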

[17] = species on record: Mus musculus; test: Inhibition of hedgehog signaling pathway in mouse NIH/3T3 cells harboring sufu shRNA assessed as downregulation of ptch1 mRNA expression at 1 uM by RT-qPCR analysis; type: cell-based; method in brief: as §5
[18] = species on record: Mus musculus; test: Inhibition of hedgehog signaling pathway in mouse NIH/3T3 cells harboring sufu shRNA assessed as downregulation of ptch1 mRNA expression at 100 nM by RT-qPCR analysis; type: cell-based
[19] = species on record: Mus musculus; test: Inhibition of hedgehog signaling pathway in mouse NIH/3T3 cells assessed as downregulation of Shh-induced ptch1 mRNA expression levels at 100 nM after 36 hrs by RT-qPCR analysis; type: cell-based
Method in brief: (§6)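 NIH-3T3 or C3H10T1/2 cells treated as indicated for 36 h, then collected for RT-qPCR of Gli1 and ptch1 mRNA. Data given as mean ± SD.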

[20] = species on record: Mus musculus; test: Inhibition of hedgehog signaling pathway in mouse NIH/3T3 cells harboring sufu shRNA assessed as downregulation of Gli1 mRNA expression at 100 nM by RT-qPCR analysis; type: cell-based
[21] = species on record: Mus musculus; test: Inhibition of hedgehog signaling pathway in mouse C3H10T1/2 cells assessed as downregulation of Shh-induced ptch1 mRNA expression levels at 100 nM after 36 hrs by RT-qPCR analysis; type: cell-based; method in brief: as §6
[22] = species on record: Mus musculus; test: Inhibition of hedgehog signaling pathway in mouse C3H10T1/2 cells assessed as downregulation of Shh-induced Gli1 mRNA expression levels at 100 nM after 36 hrs by RT-qPCR analysis; type: cell-based; method in brief: as §6
[23] = species on record: Mus musculus; test: Inhibition of hedgehog signaling pathway in mouse NIH/3T3 cells assessed as downregulation of Shh-induced Gli1 mRNA expression levels at 100 nM after 36 hrs by RT-qPCR analysis; type: cell-based; method in brief: as §6
[24] = system: Medulloblastoma cell; test: Antiproliferative activity against mouse Ptch+/- p53-/- medulloblastoma cells assessed as reduction in cell proliferation up to 30 uM after 72 hrs by MTS assay; type: functional, cell-based
Method in brief: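 Tumor cells obtained from ptch+/−;p53−/− medulloblastoma allografts by mechanical mincing and collagenase digestion. Cultured in Neurobasal A with B-27, EGF 20 ng/mL, bFGF 20 ng/mL, nonessential amino acids and N-acetylcysteine 60 μg/mL. Exposed to compounds for 72 h, then proliferation read by MTS assay. Data given as mean ± SD.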

[25] = species on record: Mus musculus; test: Inhibition of hedgehog signaling pathway in mouse Shh Light2 cells harboring Gli2 plasmid assessed as reduction in Gli2-mediated transcriptional activity at 100 nM by luciferase reporter gene assay; type: cell-based
[26] = species on record: Mus musculus; test: Inhibition of hedgehog signaling pathway in mouse Shh Light2 cells harboring Gli1 plasmid assessed as reduction in Gli1-mediated transcriptional activity at 100 nM by luciferase reporter gene assay; type: cell-based

## COc1ccc(CN2C[C@@H]3CN(S(=O)(=O)c4ccc(Cl)cc4)CC[C@@H]3Oc3c(NC(=O)C4CC4)cccc3C2=O)cc1 (racemic)
[1]
  IC50: > 20000 nM
[2]
  IC50: 37.5 nM
[3]
  IC50: 29.9 nM
[4]
  IC50: 23 nM
[5]
  Activity: Non-Toxic
[6]
  IC50: 39.8 nM
[7]
  IC50: 35.7 nM
[8]
  IC50: 23 nM
[9]
  inhibition in vivo at 25 mg/kg: 57.5%
[10]
  inhibition in vivo at 50 mg/kg: 73.4%
[11]
  IC50: 24.9 nM

## C[C@H](CO)N1C[C@H](C)[C@H](CN(C)S(=O)(=O)c2ccc(Cl)cc2Cl)Oc2c(NC(=O)C3CC3)cccc2C1=O
[12]
  EC50: 60 nM
[13]
  inhibition: inactive
[14]
  inhibition: 67%
[4]
  IC50: 383 nM
[15]
  inhibition: inactive

## Cc1sc2c(c1C)C(c1ccc(Cl)cc1)=N[C@@H](CC(=O)OC(C)(C)C)c1nnc(C)n1-2
[16]
  inhibition: Active
[17]
  inhibition: Active

## CS(=O)(=O)c1ccc(C(=O)Nc2ccc(Cl)c(-c3ccccn3)c2)c(Cl)c1 [VISMODEGIB]
[18]
  inhibition: inactive
[19]
  inhibition: Active
[20]
  inhibition: inactive
[21]
  inhibition: Active
[22]
  inhibition: Active
[23]
  inhibition: Active
[14]
  inhibition: 93%
[4]
  IC50: 39 nM
[24]
  inhibition: Active
[25]
  inhibition: inactive
[26]
  inhibition: inactive
